The record followed here is ChEMBL document CHEMBL3351658, “Exploring human parainfluenza virus type-1 hemagglutinin-neuraminidase as a target for inhibitor discovery” (J Med Chem, 2014).

The nature of series [1]: Inhibition of hemagglutinin activity of human parainfluenza virus 1 C35 hemagglutinin-neuraminidase incubated for 20 mins in presence of chicken red blood cells. Set-up: species or system Human respirovirus 1. Summed up:
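HI used hPIV-1 strain C-35 grown in LLC-MK2 cells, with clarified supernatant ultrafiltered ≥10-fold. Compounds were diluted in PBS, mixed with virus (1 HAU final) and held 20 min at room temperature. Ice-cold 0.5% chicken RBC were added on ice, then 1 h 30 min at 4 °C. Run in duplicate, maximum 250 µM. IC50 is the concentration matching agglutination of a 0.5 HAU virus-only well.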

Series [2] has as its system LLC-MK2. Kind of series: (§1) Cytotoxicity against rhesus monkey LLC-MK2 cells assessed as cell viability at 250 uM after 48 hrs by MTT assay. The format is cell-based, Macaca mulatta. The following applies: llc-mk2, 48 h, 250 µM. The method, boiled down:
(§2)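 LLC-MK2 cells were kept in EMEM with 1% glutamine (200 mM) and 2% FBS at 37 °C under 5% CO2. They were exposed in triplicate to 250 µM of each compound for 48 h. Viability was read by MTT or AlamarBlue assay.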
On the technique in general: Tetrazolium assays rely on reduction of a dye to a coloured formazan, in cell work by metabolically active cells.

For series [3], the system named is LLC-MK2. Kind of series: (§3) Cytotoxicity against rhesus monkey LLC-MK2 cells assessed as cell viability at 250 uM after 48 hrs by alamar blue assay. It is filed as cell-based, Macaca mulatta. The following applies: llc-mk2, 48 h, 250 µM. The method, boiled down:
as §2

Series [4] is described as follows: as §1. It is filed as cell-based, Macaca mulatta. As to conditions: LLC-MK2 cells, read-out: Activity. Summed up: as §2
The nature of series [5]: as §3. It is filed as cell-based, Macaca mulatta. The following applies: LLC-MK2 cells, read-out: Activity. Summed up: as §2

As to `CC(=O)N[C@H]1[C@H]([C@H](O)[C@H](O)CO)OC(C(=O)[O-])=C[C@@H]1NC(=N)N.[Na+]`, the IC50 in series [1] is above 250 µM. Also, the Activity entry in the series with LLC-MK2 [2] and in the series with LLC-MK2 [3] was “Non-toxic” in each case.
For the compound `CC(=O)N[C@H]1[C@H]([C@H](O)[C@H](O)CO)OC(C(=O)[O-])=C[C@@H]1N=[N+]=[N-].[Na+]`, the IC50 in series [1] was determined as 3.5 µM. In addition, the Activity entry in the series on LLC-MK2 [2] and in the series with LLC-MK2 [3] was “Non-toxic” throughout.
On to `CC(O)C(=O)N[C@H]1[C@H]([C@H](O)[C@H](O)CO)OC(C(=O)[O-])=C[C@@H]1N=[N+]=[N-].[Na+]` (some centres not stated), for which the half-inhibitory concentration (IC50) in series [1] came out at 40 µM. For the same compound, the Activity result with LLC-MK2 [2] and in the series with LLC-MK2 [3] was “Non-toxic” in each case.
For the compound `[N-]=[N+]=N[C@H]1C=C(C(=O)[O-])O[C@@H]([C@H](O)[C@H](O)CO)[C@@H]1NC(=O)C1CCC1.[Na+]`, the IC50 in series [1] amounted to 0.93 µM. For the same compound, the Activity result in the series with LLC-MK2 [2] and with LLC-MK2 [3] was “Non-toxic” throughout.
Turning to `CC(C)C(=O)N[C@H]1[C@H]([C@H](O)[C@H](O)CO)OC(C(=O)O)=C[C@@H]1O`, the IC50 in series [1] was determined as 0.49 µM. The viability at 48 h, 250 µM in series [4] and in series [5] was 93% throughout.
For `CCC(C)C(=O)N[C@H]1[C@H]([C@H](O)[C@H](O)CO)OC(C(=O)[O-])=C[C@@H]1N=[N+]=[N-].[Na+]` (some centres not stated), the IC50 in series [1] worked out at 0.32 µM. Also, the Activity result in the series with LLC-MK2 [2] and with LLC-MK2 [3] was “Non-toxic” each time.
Turning to `[N-]=[N+]=N[C@H]1C=C(C(=O)[O-])O[C@@H]([C@H](O)[C@H](O)CO)[C@@H]1NC(=O)C1CC1.[Na+]`, in series [1], the IC50 worked out at 0.32 µM. Further, the Activity result in the series on LLC-MK2 [2] and in the series with LLC-MK2 [3] was “Non-toxic” throughout.
Regarding `C/C=C(\C)C(=O)N[C@H]1[C@H]([C@H](O)[C@H](O)CO)OC(C(=O)[O-])=C[C@@H]1N=[N+]=[N-].[Na+]`, the IC50 in series [1] came out at 3 µM. The Activity result in the series on LLC-MK2 [2] and with LLC-MK2 [3] was “Non-toxic” each time.
Take `CC(C)C(=O)N[C@H]1[C@H]([C@H](O)[C@H](O)CO)OC(C(=O)[O-])=C[C@@H]1NC(=N)N.[Na+]`: the IC50 in series [1] is above 250 µM. The Activity result with LLC-MK2 [2] and with LLC-MK2 [3] was “Non-toxic” throughout.
With `CC(=O)N[C@H]1[C@H]([C@H](O)[C@H](O)CO)OC(C(=O)[O-])=C[C@@H]1O.[Na+]`, the IC50 in series [1] was 15.9 µM. In addition, the Activity entry in the series with LLC-MK2 [2] and in the series on LLC-MK2 [3] was “Non-toxic” each time.
With `CC(=O)N[C@H]1[C@H]([C@H](O)[C@H](O)CO)OC(C(=O)[O-])=C[C@@H]1N.[Na+]`, in series [1], the IC50 is above 250 µM. Also, the Activity entry with LLC-MK2 [2] and in the series on LLC-MK2 [3] was “Non-toxic” each time.
For `CC(C)C(=O)N[C@H]1[C@H]([C@H](O)[C@H](O)CO)OC(C(=O)[O-])=C[C@@H]1N.[Na+]`, the half-inhibitory concentration (IC50) in series [1] was 7.29 µM. The Activity entry in the series on LLC-MK2 [2] and in the series on LLC-MK2 [3] was “Non-toxic” throughout.
`CC(C)C(=O)N[C@H]1[C@H]([C@H](O)[C@H](O)CO)OC(C(=O)[O-])=C[C@@H]1N=[N+]=[N-].[Na+]`: in series [1], the IC50 came out at 0.08 µM. Further, the Activity result in the series with LLC-MK2 [2] and in the series with LLC-MK2 [3] was “Non-toxic” each time.
Regarding `CC(CO)C(=O)N[C@H]1[C@H]([C@H](O)[C@H](O)CO)OC(C(=O)[O-])=C[C@@H]1N=[N+]=[N-].[Na+]` (some centres not stated), in series [1], the IC50 was determined as 3 µM. Also, the Activity entry in the series on LLC-MK2 [2] and in the series on LLC-MK2 [3] was “Non-toxic” each time.

Usually IC50 stands for the concentration that gives 50% inhibition.
